# Screening data: PubChem BioAssay, several laboratories
# PostGolgi yeast – growth inhibition of a yeast mutant, post-Golgi transport screen | inhibition, % at 10 µM | 0.9% of 98,000 active | post-Golgi transport phenotypic cell assay;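 also: yeast cells grown in 1536-well plates; yeast grown about 18 h at 30C before absorbance read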
# PostGolgi ctrl – growth of the yeast control strain, post-Golgi counter-screen. 5% of 98,000 active. efflux-deficient yeast background strain, growth absorbance A615, 16 h. AID 738. inhibition, % at 10 µM
# tolC growth inh – blocks growth of E. coli BW25113 tolC mutant | OD615 | growth inhibition, % at 10 µM (by protocol) | AID 573 | 2.2% of 65,000 active;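 active = growth inhibition at or above a cutoff equal to the mean over every tested compound plus 3 SD, cut at about 60% in these data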;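 also: growth measured after 20 h incubation at 37 °C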
#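 Test system: E. coli BW25113 ΔtolC::kan bacteria; incubation: 37 °C, 20 h exposure; medium: LB broth supplemented with 50 µg/mL kanamycin; read-out basis: percent growth inhibition; signal: A615 absorbance measurement; compound: 10 µM final, single dose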
# Candida biofilm – kills Candida albicans biofilms; C. albicans biofilm + clotrimazole, Alamar Blue; inhibition, % at 6 µM; 0.14% of 85,000 active;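 active = inhibition above 20%; inactive = inhibition below 20%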;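 also: preformed 24 hr biofilms exposed to compound for 48 hr; 0% = biofilm without compound and 100% = blank killed by clotrimazole plus chlorhexidine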
# Pyk2 oligo antag – blocks oligomerization of human Pyk2 in cells; z-score (the deposit names both 25 µM and 10 µM); 0.83% of 99,000 active; AID 1347419; Q14289; Q293 cells, Pyk2 FERM NanoBiT luminescence; active compounds read low;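 active = Z-score of -3 or lower, scaled per plate to the spread of control and sample wells; inactive = z-score above -3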;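 also: negative z-score means lost luminescence so less FERM oligomerization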
# FAK blocker – FAK (human) kinase inhibition; inhibition, %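 (tested at 7 µM)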; Q05397; AID 727; biochemical FAK kinase activity assay; 0.84% of 97,000 active; in the data active = inhibition above about 19%;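 also: 0% = DMSO and 100% = reference compound high control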
# Target sequence (Q05397 whole entry, looked up): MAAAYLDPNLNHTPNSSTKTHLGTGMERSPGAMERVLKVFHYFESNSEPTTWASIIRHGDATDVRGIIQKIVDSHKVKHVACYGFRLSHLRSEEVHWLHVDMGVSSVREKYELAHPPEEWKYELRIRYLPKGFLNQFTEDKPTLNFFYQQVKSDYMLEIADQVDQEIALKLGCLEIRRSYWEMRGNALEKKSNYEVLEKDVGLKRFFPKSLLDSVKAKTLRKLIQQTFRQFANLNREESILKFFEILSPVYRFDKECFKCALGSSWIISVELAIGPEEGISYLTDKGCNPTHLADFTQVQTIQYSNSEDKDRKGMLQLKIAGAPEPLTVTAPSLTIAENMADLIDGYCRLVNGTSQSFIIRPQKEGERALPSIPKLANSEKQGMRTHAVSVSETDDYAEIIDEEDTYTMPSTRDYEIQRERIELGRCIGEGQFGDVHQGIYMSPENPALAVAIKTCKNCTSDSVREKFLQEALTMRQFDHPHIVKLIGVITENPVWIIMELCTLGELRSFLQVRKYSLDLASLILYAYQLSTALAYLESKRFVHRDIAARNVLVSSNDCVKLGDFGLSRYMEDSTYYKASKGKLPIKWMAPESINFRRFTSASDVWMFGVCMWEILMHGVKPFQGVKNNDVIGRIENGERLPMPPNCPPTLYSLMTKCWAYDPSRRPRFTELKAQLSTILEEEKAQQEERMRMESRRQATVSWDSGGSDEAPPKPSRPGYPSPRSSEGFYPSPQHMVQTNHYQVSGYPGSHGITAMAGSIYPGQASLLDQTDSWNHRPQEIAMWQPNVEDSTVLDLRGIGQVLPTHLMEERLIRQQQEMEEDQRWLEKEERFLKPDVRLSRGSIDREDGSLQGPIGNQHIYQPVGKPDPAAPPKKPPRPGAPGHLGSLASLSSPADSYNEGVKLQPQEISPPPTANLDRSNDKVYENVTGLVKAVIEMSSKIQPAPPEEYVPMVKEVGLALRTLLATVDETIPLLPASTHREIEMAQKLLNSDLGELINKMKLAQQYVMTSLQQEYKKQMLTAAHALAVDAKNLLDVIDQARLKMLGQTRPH
# The depositor's hits bear a star; · = not tested or not shown. In the library only some 6.9% were active in any assay of this set; here they are far more common. Rule as the data show it, unless noted: active = inhibition above about 30%; inactive = the rest.
SMILES,PostGolgi yeast,PostGolgi ctrl,tolC growth inh,Candida biofilm,Pyk2 oligo antag,FAK blocker
CCOc1ccc(N/C=C\C(=O)c2ccc3c(c2)OCO3)cc1,·,·,·,2.5,-0.7,-0.9
Cc1ccc(C)c(S(=O)(=O)C(C#N)c2nc3ccccc3nc2N2CCCC2)c1 (centres undefined),-5.3,6.4,35.7,5.6,-0.01,2.4
COc1ccc(NC(=O)c2cn(-c3ccccc3)nc2-c2cc3ccccc3o2)cc1,6.6,23.1,·,·,-4.5*,-5.0
Cc1ccc(C(CC(=O)N2CCOCC2)c2ccco2)cc1 (centres undefined),-6.0,11.4,4.5,-2.4,0.54,-0.9
CCOC(=O)N1CCN(C(=O)Cn2nc(-c3ccc(Cl)cc3)ccc2=O)CC1,-4.8,-0.8,1.7,·,·,-3.3
Cc1cccc(N=C2N=C(N)c3ccccc32)c1,-18.6,33.1*,·,5.7,0.19,-1.3
Cc1nn(Cc2ccccc2Cl)c(C)c1NC(=O)c1nc2ncccn2n1,·,·,·,3.3,-1.37,3.1
COc1ccc(CC(=O)Nc2cccc(-c3nnc(-c4ccco4)o3)c2)cc1,14.0,14.9,-0.6,·,-0.22,0.2
N#CC1=C2SCC(O)(c3ccccc3)N2C(=O)CC1c1ccccc1F (centres undefined),3.7,4.5,·,3.4,-3.05*,1.4
CC(SC1CCCC1)C(=O)NC(C)(C#N)C(C)C (centres undefined),19.0,31.5*,-2.6,4.6,1.19,-1.1
Cc1cc(/C=C2\SC(=S)NC2=O)c(C)n1C,3.9,51.6*,·,·,-0.12,-1.3
O=C(CSc1nnc(-c2ccc(Cl)cc2)n1Cc1ccco1)Nc1ccc2c(c1)OCCO2,·,·,25.4,-0.2,0.04,·
CC1C/C(=N/N=C2/NC(=O)CS2)CC(C)(C)C1 (centres undefined),3.3,34.2*,·,·,-0.91,-1.8
O=C(O)C1C2C=CC(O2)C1C(=O)Nc1ccccc1C(F)(F)F (centres undefined),-6.9,10.8,-19.1,3.3,-1.25,-2.3
CC1CCc2c(C(=O)Oc3cccc(-n4cnnn4)c3)csc2C1 (centres undefined),10.2,25.8,68.9*,1.7,0.63,0.4
O=C(COc1ccc(Cl)cc1Cl)NCCCN1CCOCC1,64.9*,18.1,-9.6,-1.3,-0.61,-2.7
Cc1cccc(C)c1NC(=O)CNc1ccccc1,2.9,37.4*,0.5,7.6,-0.45,-0.9
COc1ccc(-c2onc(C)c2-c2ccccc2)c(O)c1,1.5,18.3,12.2,8.1,-2.86,0.5
CC1CN(C(=O)c2ccc(C(=O)c3ccccc3)cc2)CC(C)O1 (centres undefined),5.0,8.8,4.0,11.3,0.58,2.6
CC(C)c1ccc(C2C3=C(CC(C)(C)CC3=O)NC3=C2C(=O)c2ccccc23)cc1 (centres undefined),-4.0,26.9,·,·,-3.03*,1.2
COCCn1nnnc1C(c1ccc2ncccc2c1)N1CCN(c2ccccc2F)CC1 (centres undefined),-11.3,29.2,-13.6,3.1,-1.94,2.8
COc1cc(C(=O)Nc2cccc3cccnc23)cc(OC)c1OC,31.8*,4.7,·,-3.0,-0.45,6.5
Cc1ccc(-c2nc3cnccn3c2Nc2ccc3c(c2)OCCO3)o1,4.7,12.5,22.1,9.1,-0.4,·
CCCn1c(SCC(=O)NC(C)C23CC4CC(CC(C4)C2)C3)n[nH]c1=O (centres undefined),-2.5,38.1*,·,6.8,3.38,0.4
COC(=O)c1sc(N2C(=O)c3oc4ccccc4c(=O)c3C2c2cccs2)nc1C (centres undefined),-5.1,-1.7,6.5,·,-0.92,-1.6
SMILES,PostGolgi yeast,PostGolgi ctrl,tolC growth inh,Candida biofilm,Pyk2 oligo antag,FAK blocker
N/C(=N\OC(=O)N1CCOCC1)c1ccccc1,3.5,-9.0,·,·,0.62,3.5
COc1cccc(-c2cc(C(F)(F)F)nc(N3CCOCC3)n2)c1,9.3,19.5,67.6*,2.5,0.63,3.1
CCCN(CCC)C(=O)Cc1coc2ccc3ccccc3c12,-1.1,41.9*,·,4.8,-2.33,0.1
N#Cc1nc(COc2ccc(Cl)cc2)oc1N1CCCCCC1,-2.4,45.4*,65.6*,5.0,-1.79,3.0
COc1ccc(-c2nnc(NC(=O)c3ccc(S(=O)(=O)N4CCc5ccccc5C4)cc3)o2)cc1,7.0,13.5,94.2*,5.0,-2.78,-5.3
CCC(C)(C)n1nnnc1C(c1ccc2ncccc2c1)N1CCCC(C)C1 (centres undefined),·,·,·,-2.8,-0.82,-0.4
O=C1CCCC2=C1C(c1ccc(OS(=O)(=O)c3ccc(Cl)cc3)cc1)C1=C(CCCC1=O)O2,-5.2,11.0,·,·,-2.23,-3.6
